This is an account of results in PubChem BioAssay.

Assay [1] in a line: SK-BR-3 cell growth inhibitors, pilot screen, 24 h, human (AID 572;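 active = viability at or below 10% of carrier control in both of two separate runs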;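 note: compound exposure lasted between 18 and 24 h rather than exactly 24 h; 100% = carrier-treated control wells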). Conditions: SK-BR-3 viability, CellTiter-Glo luminescence, at 10 µM, stronger effect = lower value. (ATP-based viability assays read luminescence as a measure of living cells.)
Assay [2] is described as follows: HUVEC growth inhibition – cell-based, human, primary screen (AID 575).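 Note: 100% = median of untreated cell wells with 0.1% DMSO on each plate.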 Conditions: HUVEC proliferation, CellTiter-Glo luminescence, 72 h; at 10 µM; stronger effect = lower value. A digest of the protocol:
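Timing: 72 h treatment at 37 °C; material: HUVEC primary cells; technique: CellTiter-Glo luminescence measuring cellular ATP; controls: vehicle and MePR control wells; measure: percent of median DMSO-control luminescence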

Assay [3] in a line: growth inhibitors of H69AR lung tumor, primary screen, human, duplicate replicates (AID 580;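 active = viability at or under a set limit in both replicates, limit being median viability minus 3 SD, cut at about 48% in these data, passing the limit was not always enough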;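 note: 100% = mean luminescence of untreated wells and 0% = no signal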). To be noted: H69AR lung tumor cells viability, ATP luminescence, 72 h; at 10 µM; stronger effect = lower value.
The nature of assay [4]: reversal of MRP1-mediated doxorubicin resistance, pilot screen, H69AR cells, doxorubicin co-treatment (AID 601;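 active = viability loss from added drug above about 55%, and viability with drug at most 40%, in both replicates, limit read from the data, passing the limit was not always enough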). Conditions: CellTiter-Glo, 72 h, at 10 µM; for differential viability (reversal): stronger effect = higher value.
Assay [5] in a line: 384-well plate pilot, post-Golgi transport modulator project, inhibition of yeast transport mutant growth (AID 636; in the data active = inhibition above about 31%). To be noted: absorbance 615 nm, about 18 h, stronger effect = higher value.
Assay [6] can be described thus: growth suppression of yeast trafficking mutant, preliminary HTS, modulators of trafficking downstream of Golgi apparatus project, 1536-format plate, OD 615 nm (AID 637; in the data active = inhibition above about 30%). To be noted: yeast transport mutant growth, absorbance 615 nm, 18 h; stronger effect = higher value.
Where [7] appears, read: H69AR cells + 2 uM doxorubicin, measured here: viability with 2 uM doxorubicin, stronger effect = lower value.
Setting [8] is: H69AR cells, compound alone cytotoxicity.

SMILES strings stand for the structures. Calls of active or inactive are those of the source.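 Rule for the calls, unless noted: active = viability at or below 30% in both replicate assays; inconclusive = viability at or below 30% in just one of the two assays; inactive = the rest.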

As for `CCN(C(=O)c1cccs1)c1nnc(-c2ccncc2)s1`, the viability (as a rule, a read-out of living cells in per cent, often relative to untreated cells) in assay [1] was 105% (inactive); in assay [2] it was 120% (inactive); in assay [3] it was 92.5% (inactive); in assay [4] (setting [7]) it was 85.5%; in assay [4] (setting [8]), 92.5%. In addition, in assay [4] (H69AR cells + 2 uM doxorubicin), the differential viability (reversal) was 7.03% (inactive). For the same molecule, the values for the inhibition in assay [5] and in assay [6] were -3.33% (inactive) and 2.91% (inactive), respectively.
Regarding `CCn1c(SCC(N)=O)nnc1-c1ccc(S(=O)(=O)N2CCN(C)CC2)cc1`, the viability in assay [1] was 97% (inactive); in assay [2] it was 105% (inactive); in assay [3] it was 95.8% (inactive); in assay [4] (setting [7]) it was 86.6%; in assay [4] (setting [8]), 95.8%. Besides, the differential viability (reversal) in assay [4] (H69AR cells + 2 uM doxorubicin) is 9.21% (inactive). For the same molecule, the inhibition – broadly, the drop in the measured response relative to a control, in per cent – in assay [5] is 2.93% (inactive); in assay [6], 6.73% (inactive).
On to `Cc1ccc(C2=N/C(=C/N3CCOCC3)C(=O)O2)cc1`, for which the viability in assay [1] is 84% (inactive); in assay [2], 82.5% (inactive); in assay [3], 90.6% (inactive); in assay [4] (setting [7]), 77.5%; in assay [4] (setting [8]), 90.6%. The differential viability (reversal) in assay [4] (H69AR cells + 2 uM doxorubicin) was 13.1% (inactive). Also, the figures for the inhibition in assay [5] and in assay [6] were -2.08% (inactive) and -7.21% (inactive), respectively.
For the molecule `COc1ccc(CCN2C(=O)CC(N3CCOCC3)C2=O)cc1` (configuration not stated), the viability is 88% (inactive) in assay [1]; 89.4% (inactive) in assay [2]; 96.2% (inactive) in assay [3]; 79.9% in assay [4] (setting [7]); 96.2% in assay [4] (setting [8]). In addition, the differential viability (reversal) in assay [4] (H69AR cells + 2 uM doxorubicin) is 16.3% (inactive). Also, the figures for the inhibition in assay [5] and in assay [6] were 2.05% (inactive) and -7.58% (inactive), respectively.
With `COc1cc(NC(=O)Nc2cccc(C(C)=O)c2)cc(OC)c1OC`, the viability was 109% (inactive) in assay [1]; 102% (inactive) in assay [2]; 92.4% (inactive) in assay [3]; 87.6% in assay [4] (setting [7]); 92.4% in assay [4] (setting [8]). Moreover, in assay [4] (H69AR cells + 2 uM doxorubicin), the differential viability (reversal) is 4.83% (inactive). The inhibition in assay [5] was -8.36% (inactive); in assay [6], -0.18% (inactive).
On to `Cc1c(C=NCCOCc2ccccc2)cnn1C`, for which the viability in assay [1] is 92% (inactive); in assay [2], 109% (inactive); in assay [3] it was 96.2% (inactive); in assay [4] (setting [7]) it was 82.2%; in assay [4] (setting [8]), 96.2%. For the same molecule, the differential viability (reversal) in assay [4] (H69AR cells + 2 uM doxorubicin) is 14% (inactive). Further, the values for the inhibition in assay [5] and in assay [6] were 0% (inactive) and -0.48% (inactive), respectively.
With `Cc1cc2ccccc2c(=O)n1CC(=O)Nc1ccc2c(c1)OCO2`, the viability is 136% (inactive) in assay [1]; 86.6% (inactive) in assay [2]; 98.9% (inactive) in assay [3]; 93.7% in assay [4] (setting [7]); 98.9% in assay [4] (setting [8]). For the same molecule, in assay [4] (H69AR cells + 2 uM doxorubicin), the differential viability (reversal) is 5.25% (inactive). The inhibition in assay [5] is -2.34% (inactive); in assay [6], -7.05% (inactive).
Consider `Cn1c(=O)c2[nH]cnc2n(C)c1=O`, for which the viability in assay [1] is 101% (inactive); in assay [2], 107% (inactive); in assay [3], 97.4% (inactive); in assay [4] (setting [7]), 92.1%; in assay [4] (setting [8]), 97.4%. In addition, in assay [4] (H69AR cells + 2 uM doxorubicin), the differential viability (reversal) was 5.22% (inactive). Moreover, the results for the inhibition in assay [5] and in assay [6] were -1.3% (inactive) and -2.83% (inactive), respectively.
`CC(NC(=O)NC12CC3CC(CC(C3)C1)C2)C1CCCO1` (configuration not stated): the viability in assay [1] is 80% (inactive); in assay [2], 103% (inactive); in assay [3] it was 103% (inactive); in assay [4] (setting [7]) it was 93.4%; in assay [4] (setting [8]), 103%. For the same molecule, the differential viability (reversal) in assay [4] (H69AR cells + 2 uM doxorubicin) was 10.1% (inactive). Further, the inhibition was -3.7% (inactive) in assay [5] and 1.27% (inactive) in assay [6].
For the molecule `CSc1ncc(Cl)c(C(=O)Nc2ccc(S(=O)(=O)N3CCOCC3)cc2)n1`, the viability in assay [1] is 85% (inactive); in assay [2] it was 97% (inactive); in assay [3], 101% (inactive); in assay [4] (setting [7]), 91.8%; in assay [4] (setting [8]), 101%. Also, in assay [4] (H69AR cells + 2 uM doxorubicin), the differential viability (reversal) was 9.55% (inactive). For the same molecule, the inhibition in assay [5] is -7.67% (inactive); in assay [6], 0.36% (inactive).
For the molecule `O=C(CN1CCCN(S(=O)(=O)c2ccc(F)cc2)CC1)Nc1ccccc1Br`, the viability was 84% (inactive) in assay [1]; 87.7% (inactive) in assay [2]; 76.3% (inactive) in assay [3]; 83.5% in assay [4] (setting [7]); 76.3% in assay [4] (setting [8]). Also, the differential viability (reversal) in assay [4] (H69AR cells + 2 uM doxorubicin) is -7.18% (inactive). Further, the inhibition is 1.17% (inactive) in assay [5] and -1.48% (inactive) in assay [6].
For `O=C(O)CSC1CC(=O)N(c2ccc(Cl)c(Cl)c2)C1=O` (configuration not stated), the viability in assay [1] is 104% (inactive); in assay [2], 109% (inactive); in assay [3], 98.8% (inactive); in assay [4] (setting [7]) it was 91.1%; in assay [4] (setting [8]), 98.8%. Besides, the differential viability (reversal) in assay [4] (H69AR cells + 2 uM doxorubicin) is 7.75% (inactive). Besides, the results for the inhibition in assay [5] and in assay [6] were -8.38% (inactive) and 0.36% (inactive), respectively.
Consider `Cc1cccc(N(C)C(=S)Oc2ccc3ccccc3c2)c1`, for which the viability in assay [1] was 89% (inactive); in assay [2], 109% (inactive); in assay [3], 97.1% (inactive); in assay [4] (setting [7]) it was 84.1%; in assay [4] (setting [8]), 97.1%. The differential viability (reversal) in assay [4] (H69AR cells + 2 uM doxorubicin) was 13% (inactive). Also, the results for the inhibition in assay [5] and in assay [6] were 0.26% (inactive) and 1.83% (inactive), respectively.
With `COCC(=O)Nc1cc(OC)ccc1OC`, the viability in assay [1] was 83% (inactive); in assay [2] it was 89% (inactive); in assay [3], 102% (inactive); in assay [4] (setting [7]), 96.1%; in assay [4] (setting [8]), 102%. The differential viability (reversal) in assay [4] (H69AR cells + 2 uM doxorubicin) is 5.8% (inactive). Besides, the inhibition is -2.86% (inactive) in assay [5] and 0.66% (inactive) in assay [6].
Regarding `N#CCOc1nc(N2CCOCC2)nc(N2CCOCC2)n1`, the viability in assay [1] is 99% (inactive); in assay [2] it was 96.6% (inactive); in assay [3], 90.8% (inactive); in assay [4] (setting [7]) it was 91.8%; in assay [4] (setting [8]), 90.8%. The differential viability (reversal) in assay [4] (H69AR cells + 2 uM doxorubicin) is -0.985% (inactive). For the same molecule, the results for the inhibition in assay [5] and in assay [6] were -7.3% (inactive) and -2.73% (inactive), respectively.
For the molecule `COCCCn1c(=N)c(C(=O)NCC2CCCO2)cc2c(=O)n3cccc(C)c3nc21` (configuration not stated), the viability is 62% (inactive) in assay [1]; 93% (inactive) in assay [2]; 98.7% (inactive) in assay [3]; 93.3% in assay [4] (setting [7]); 98.7% in assay [4] (setting [8]). The differential viability (reversal) in assay [4] (H69AR cells + 2 uM doxorubicin) was 5.39% (inactive). Moreover, the inhibition in assay [5] was -6.8% (inactive); in assay [6] it was 2.18% (inactive).
Take `Cc1cc(Cl)c(S(=O)(=O)Nc2ccc3c(c2)OCCO3)cc1OCC(N)=O`: the viability in assay [1] was 78% (inactive); in assay [2] it was 107% (inactive); in assay [3], 97.2% (inactive); in assay [4] (setting [7]) it was 85.5%; in assay [4] (setting [8]) it was 97.2%. For the same molecule, the differential viability (reversal) in assay [4] (H69AR cells + 2 uM doxorubicin) is 11.7% (inactive). Moreover, the inhibition in assay [5] was 0.27% (inactive); in assay [6] it was 4.84% (inactive).
On to `Cc1ccc(N2CCN(c3ccc(C)cc3)C(CC(=O)O)C2=O)cc1` (configuration not stated), for which the viability in assay [1] is 92% (inactive); in assay [2] it was 98.2% (inactive); in assay [3], 97.4% (inactive); in assay [4] (setting [7]), 93.2%; in assay [4] (setting [8]), 97.4%. Also, the differential viability (reversal) in assay [4] (H69AR cells + 2 uM doxorubicin) is 4.25% (inactive). Moreover, the results for the inhibition in assay [5] and in assay [6] were -5.89% (inactive) and -3.23% (inactive), respectively.
As to `O=C(OC1CCc2ccccc2C1=O)c1ccccc1O` (configuration not stated), the viability was 71% (inactive) in assay [1]; 106% (inactive) in assay [2]; 78.6% (inactive) in assay [3]; 91.8% in assay [4] (setting [7]); 78.6% in assay [4] (setting [8]). Further, the differential viability (reversal) in assay [4] (H69AR cells + 2 uM doxorubicin) was -13.2% (inactive). Also, the inhibition in assay [5] is -1.33% (inactive); in assay [6], -1.27% (inactive).
